The values that follow come from ChEMBL document CHEMBL1142491, “Linking bisphosphonates to the free amino groups in fluoroquinolones: preparation of osteotropic prodrugs for the prevention of osteomyelitis” (J Med Chem, 2008).

Data set [1] relates to Staphylococcus aureus. The data set is described as follows: Antibacterial activity against Staphylococcus aureus ATCC 13709 after 24 hrs by microdilution method. It counts as functional. As to conditions: ATCC 13709, 24 h. In outline:
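MIC by broth microdilution per CLSI guidelines (M7 A7) against S. aureus ATCC 13709.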
Background: Broth dilution looks for growth in wells or tubes with falling amounts of substance.

The test system of data set [2] is Bone. In words: Binding affinity to bone assessed as drug level bound to cattle bone meal powder by fluorescence assay. Type of data set: tissue-based. On the set-up: concentration or dose not given beside the values. As to conditions: Bos taurus; Bone element. Summed up: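 Compound dissolved in PBS, added at 1 mg/mL final to bone meal powder slurry (10 mg/mL in PBS), 37 °C for 1 h. Spun 13 000 rpm 2 min. Bound amount taken as input minus amount in supernatant, measured by fluorescence. Limit of detection 0.01%.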

Data set [3] can be described thus: Stability in phosphate buffer saline assessed as amount of parent drug released from cattle bone meal powder over 24 hrs. Type of data set: ADME. In outline: (§1)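 Washed bone powder carrying bound prodrug resuspended in PBS or 50% (v/v in PBS) human or rat serum, 24 h at 37 °C, then centrifuged. Supernatant extracted with 5 volumes methanol (15 min vortex), spun, dried, redissolved in PBS. Released fluoroquinolone quantified by fluorescence. Limit of detection 0.01%.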

The test system of data set [4] is Serum. In words: Stability in 50% rat serum assessed as amount of parent drug released from cattle bone meal powder over 24 hrs. Type of data set: ADME, cell-free. In outline: as §1
Data set [5] concerns Serum. The data set is described as follows: Stability in 50% human serum assessed as amount of parent drug released from cattle bone meal powder over 24 hrs. Type of data set: ADME, cell-free. In outline:
as §1

In data set [6] the test system is Staphylococcus aureus. The data set is described as follows: Protective effect against Staphylococcus aureus ATCC 13709-induced bone infection in CD rat at 10 mg/kg, iv administered as single dose 1 hr after bacterial challenge. It counts as functional, organism-based. On the set-up: dose 10 mg/kg. In outline: (§2)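 S. aureus ATCC 13709 inoculum from frozen stock. Rats given intratibial 5% sodium morrhuate then about 5 × 10^5 CFU. Single IV bolus in saline, at the stated time relative to infection. Sacrificed 24 h post-infection. Tibiae milled and plated; mean log CFU/g bone ± SD. Detection limit 2 log CFU/g. Dunnett's test vs untreated, P<0.05.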

In data set [7] the test system is Staphylococcus aureus. In words: Protective effect against Staphylococcus aureus ATCC 13709-induced bone infection in CD rat at 20.8 mg/kg, iv administered as single dose 1 day before bacterial challenge. Type of data set: functional, organism-based. On the set-up: dose 20.8 mg/kg. Summed up: as §2
Data set [8] relates to Staphylococcus aureus. The data set is described as follows: Protective effect against Staphylococcus aureus ATCC 13709-induced bone infection in CD rat at 24 mg/kg, iv administered as single dose 1 day before bacterial challenge. Type of data set: functional, organism-based. On the set-up: dose 24 mg/kg. Summed up: as §2
The subject of data set [9] is Staphylococcus aureus. In words: Protective effect against Staphylococcus aureus ATCC 13709-induced bone infection in CD rat at 20 mg/kg, iv administered as single dose 2 days before bacterial challenge. On the set-up: dose 20 mg/kg. Type of data set: functional, organism-based. In outline:
as §2

Data set [10] relates to Staphylococcus aureus. The data set is described as follows: Protective effect against Staphylococcus aureus ATCC 13709-induced bone infection in CD rat at 42 mg/kg, iv administered as single dose 2 days before bacterial challenge. Type of data set: functional, organism-based. Also noted: dose 42 mg/kg. Summed up: as §2

Values after ≈ are worked out from the molar mass of the structure shown. Active and inactive are the calls of the source. The rule behind the calls is not given here.

As usually defined, the MIC is the lowest concentration found to suppress growth. For the compound `O=C(O)c1cn(C2CC2)c2cc(N3CCN(CC(P(=O)(O)O)P(=O)(O)O)CC3)c(F)cc2c1=O`, the MIC in [1] was more than 4 mg/L. Also, the Activity in data set [2] is 99.6%; in [3] it was 0.01%; in data set [4] it was 0.01%; in [5] it was 0.01%.

As for `COc1c(N2CCN(C(=O)CC(C)(C)c3cc(P(=O)(O)CP(=O)(O)O)ccc3OC(=O)C(C)C)C(C)C2)c(F)cc2c(=O)c(C(=O)O)cn(C3CC3)c12` (configuration not stated), in data set [1], the MIC is more than 4 mg/L. The Activity in data set [2] came to 76%; in [3], 0.8%; in [4], 6.1%; in [5] it was 3.6%.

`COc1c(N2CCN(C(=O)CC(C)(C)c3cc(P(=O)(O)CP(=O)(O)O)ccc3OC(C)=O)C(C)C2)c(F)cc2c(=O)c(C(=O)O)cn(C3CC3)c12` (configuration not stated) gave an MIC in data set [1] of more than 4 mg/L. The Activity in data set [2] was found to be 36.6%; in data set [3] it was 5.4%; in [4], 6.2%; in [5], 3.7%.

Take `COc1c(N2CCN(C(=O)OC(C)OC(=O)CCCC(=O)NC(P(=O)(O)O)P(=O)(O)O)C(C)C2)c(F)cc2c(=O)c(C(=O)O)cn(C3CC3)c12` (configuration not stated): the MIC in data set [1] was more than 4 mg/L. Also, the Activity in data set [2] came to 94.3%; in [3], 1.5%; in data set [4] it was 1.8%; in [5] it was 2.4%.

As to `COc1c(N2C[C@@H]3CCCN(C(=O)OC(C)OC(=O)CCCC(=O)NC(P(=O)(O)O)P(=O)(O)O)[C@@H]3C2)c(F)cc2c(=O)c(C(=O)O)cn(C3CC3)c12` (some centres not stated), in data set [1], the MIC is more than 4 mg/L. For the same compound, the Activity stood at 93.9% in [2], 1.2% in data set [3], 1.4% in data set [4] and 1.8% in data set [5].

Regarding `COc1c(N2C[C@@H]3CCCN(CC(P(=O)(O)O)P(=O)(O)O)[C@@H]3C2)c(F)cc2c(=O)c(C(=O)O)cn(C3CC3)c12`, the MIC in [1] is more than 4 mg/L. The Activity in data set [2] amounted to 92.2%; in data set [3], 0.01%; in data set [4], 0.01%; in data set [5], 0.01%.

For `COc1c(N2C[C@@H]3CCCN[C@@H]3C2)c(F)cc2c(=O)c(C(=O)O)cn(C3CC3)c12` [MOXIFLOXACIN], the MIC in data set [1] turned out to be 0.03 mg/L (≈ 0.0747 µM). Also, in data set [2], the Activity stood at 0.01%. Further, the result in data set [6] was Active.

For the compound `COc1c(N2CCN(C(=O)CC(P(=O)(O)O)P(=O)(O)O)C(C)C2)c(F)cc2c(=O)c(C(=O)O)cn(C3CC3)c12` (configuration not stated), the MIC in data set [1] was more than 4 mg/L. Besides, the Activity is 98.2% in [2], 0.01% in data set [3], 0.01% in data set [4] and 0.01% in [5].

Turning to `O=C(O)c1cn(C2CC2)c2cc(N3CCNCC3)c(F)cc2c1=O` [CIPROFLOXACIN], in data set [2], the Activity was found to be 0.01%.

Compound `COc1c(N2CCN(CCC(=O)c3ccc(OCCCC(P(=O)(O)O)P(=O)(O)O)cc3)C(C)C2)c(F)cc2c(=O)c(C(=O)O)cn(C3CC3)c12` (configuration not stated) yielded a minimum inhibitory concentration (MIC) in [1] of 0.12 mg/L (≈ 0.162 µM). Besides, the Activity turned out to be 94.7% in data set [2], 2.3% in data set [3], 4.2% in data set [4] and 4.3% in data set [5]. Moreover, the outcome in data set [7] was Active.

As to `COc1c(N2CCN(C(=O)OC(C)OC(=O)CCCC(P(=O)(O)O)P(=O)(O)O)C(C)C2)c(F)cc2c(=O)c(C(=O)O)cn(C3CC3)c12` (configuration not stated), the MIC in data set [1] is more than 4 mg/L. The Activity in data set [2] was 88.4%; in data set [3], 0.7%; in data set [4], 0.7%; in data set [5] it was 0.9%.

In the case of `COc1c(N2CCN(Cc3oc(=O)oc3-c3ccc(P(=O)(O)CP(=O)(O)O)cc3)C(C)C2)c(F)cc2c(=O)c(C(=O)O)cn(C3CC3)c12` (configuration not stated), the MIC in data set [1] was less than 0.12 mg/L. Further, the Activity in [2] came to 63.7%; in [3], 7.5%; in [4] it was 30%; in data set [5] it was 22.8%.

The compound `COc1c(N2C[C@@H]3CCCN(C(=O)CC(P(=O)(O)O)P(=O)(O)O)[C@@H]3C2)c(F)cc2c(=O)c(C(=O)O)cn(C3CC3)c12` yielded an MIC in data set [1] of more than 4 mg/L. Besides, the Activity in [2] stood at 99.9%; in data set [3], 0.01%; in data set [4] it was 0.01%; in [5], 0.01%. For the same compound, the outcome in data set [8] was inactive.

In data set [1], `COc1c(N2CCNC(C)C2)c(F)cc2c(=O)c(C(=O)O)cn(C3CC3)c12` (configuration not stated) [GATIFLOXACIN] showed an MIC of 0.06 mg/L (≈ 0.16 µM). Further, the Activity in data set [2] was determined as 0.01%. Besides, the result in data set [9] was inactive.

`COc1c(N2CCN(C(=O)CC(C)(C)c3cc(P(=O)(O)CP(=O)(O)O)ccc3OP(=O)(O)O)C(C)C2)c(F)cc2c(=O)c(C(=O)O)cn(C3CC3)c12` (configuration not stated) showed an MIC in [1] of more than 4 mg/L. The Activity in [2] was found to be 0.01%.

As for `COc1c(N2CCN(C(=O)OCOC(=O)CCC(P(=O)(O)O)P(=O)(O)O)C(C)C2)c(F)cc2c(=O)c(C(=O)O)cn(C3CC3)c12` (configuration not stated), the MIC in data set [1] stood at 0.5 mg/L (≈ 0.736 µM). The Activity was determined as 86.4% in data set [2], 13.4% in data set [3], 25.4% in [4] and 21.2% in [5]. Moreover, the outcome in data set [10] was Active.
